Values after ≈ are worked out from the molar mass of the structure shown. Active and inactive are the calls of the source. The calls are words filed in the database; no cut-off is given here.
Legend:
Format in all cases: functional
[1] = system: Radical scavenging activity; experiment: Antioxidant activity assessed as DPPH radical scavenging activity in chloroform solution at 100 ug/mL
[2] = system: Radical scavenging activity; experiment: Antioxidant activity assessed as DPPH radical scavenging activity in chloroform solution at 25 ug/mL
[3] = system: Radical scavenging activity; experiment: Antioxidant activity assessed as DPPH radical scavenging activity in chloroform solution at 50 ug/mL
[4] = system: Radical scavenging activity; experiment: Antioxidant activity assessed as DPPH radical scavenging activity in chloroform solution at 10 ug/mL
[5] = system: Radical scavenging activity; experiment: Antioxidant activity assessed as DPPH radical scavenging activity in ethanol solution at 50 ug/mL
Summary of the method: (§1)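 Compound dissolved in ethanol, then ethanolic DPPH added. Incubated 30 min in the dark. DPPH decrease read as absorbance at 517 nm against an ethanol blank, with ascorbic acid as reference. % activity = [(A0 − Ai)/A0] × 100, where A0 is absorbance without compound and Ai with compound. IC50 taken from activity across concentrations.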

[6] = system: Radical scavenging activity; experiment: Antioxidant activity assessed as DPPH radical scavenging activity in ethanol solution at 100 ug/mL; summary of the method: as §1
[7] = system: Radical scavenging activity; experiment: Antioxidant activity assessed as DPPH radical scavenging activity in chloroform solution at 5 ug/mL
[8] = system: Radical scavenging activity; experiment: Antioxidant activity assessed as DPPH radical scavenging activity in ethanol solution at 25 ug/mL; summary of the method: as §1
[9] = system: Radical scavenging activity; experiment: Antioxidant activity assessed as DPPH radical scavenging activity in ethanol solution at 5 ug/mL; summary of the method: as §1
[10] = system: Radical scavenging activity; experiment: Antioxidant activity assessed as DPPH radical scavenging activity in ethanol solution at 10 ug/mL; summary of the method: as §1
[11] = Antioxidant activity assessed as ABTS radical scavenging activity at 5 ug/mL
Summary of the method: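 ABTS radical cation solution diluted in ethanol to an absorbance of 0.7–0.9 at 734 nm, 30 °C. Equal volume added to ethanolic compound solution (5 µg/mL). Absorbance read after 1 min and converted to percent inhibition.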

[12] = system: Radical scavenging activity; experiment: Antioxidant activity assessed as DPPH radical scavenging activity in chloroform solution
[13] = system: Radical scavenging activity; experiment: Antioxidant activity assessed as DPPH radical scavenging activity in ethanol solution; summary of the method: as §1

COc1cc(/C=N/c2cc(C(C)C)c(O)cc2C)cc(OC)c1OC
Activity [1]: 89.9%
Activity [2]: 68.2%
Activity [3]: 82.9%
Activity [4]: 39.8%
Activity [5]: 73.3%
Activity [6]: 83.1%
Activity [7]: 20.7%
Activity [8]: 65.4%
Activity [9]: 26%
Activity [10]: 41.6%
Activity [11]: Active
IC50 [12]: 22.03 mg/L (≈ 64.1 µM)
IC50 [13]: 22.96 mg/L (≈ 66.9 µM)

Cc1cc(O)c(C(C)(C)C)cc1/N=C/c1ccc(O)cc1
Activity [1]: 92.6%
Activity [2]: 63.3%
Activity [3]: 82.3%
Activity [4]: 49.6%
Activity [5]: 89.3%
Activity [6]: 94.6%
Activity [7]: 31%
Activity [8]: 70.9%
Activity [9]: 31%
Activity [10]: 50.8%
Activity [11]: Active
IC50 [12]: 14.26 mg/L (≈ 50.3 µM)
IC50 [13]: 8.77 mg/L (≈ 30.9 µM)

COc1cc(/C=N/c2cc(C)c(O)cc2C(C)C)cc(OC)c1OC
Activity [1]: 88%
Activity [2]: 64.2%
Activity [3]: 75.7%
Activity [4]: 41.8%
Activity [5]: 76.5%
Activity [6]: 87.4%
Activity [7]: 19.7%
Activity [8]: 66.1%
Activity [9]: 26.4%
Activity [10]: 45.7%
Activity [11]: Active
IC50 [12]: 25.2 mg/L (≈ 73.4 µM)
IC50 [13]: 19.05 mg/L (≈ 55.5 µM)

Cc1cc(O)c(C(C)C)cc1/N=C/c1cc(Br)cc(Br)c1O
Activity [1]: 85.3%
Activity [2]: 68.3%
Activity [3]: 78.1%
Activity [4]: 45.1%
Activity [5]: 85.9%
Activity [6]: 88.7%
Activity [7]: 24.3%
Activity [8]: 75.9%
Activity [9]: 26.8%
Activity [10]: 44.2%
Activity [11]: Active
IC50 [12]: 19.19 mg/L (≈ 44.9 µM)
IC50 [13]: 12.76 mg/L (≈ 29.9 µM)

Cc1cc(O)c(C(C)C)cc1/N=C/c1cc(Br)c(O)c(Br)c1
Activity [1]: 90.1%
Activity [2]: 69.2%
Activity [3]: 77.4%
Activity [4]: 46.1%
Activity [5]: 92.3%
Activity [6]: 95.2%
Activity [7]: 25.2%
Activity [8]: 78.7%
Activity [9]: 24.1%
Activity [10]: 51.8%
Activity [11]: Active
IC50 [12]: 17.98 mg/L (≈ 42.1 µM)
IC50 [13]: 8.33 mg/L (≈ 19.5 µM)

COc1cc(/C=N/c2cc(C(C)C)c(O)cc2C)cc(OC)c1
Activity [1]: 89.1%
Activity [2]: 59.5%
Activity [3]: 84.2%
Activity [4]: 37%
Activity [5]: 71.5%
Activity [6]: 78.4%
Activity [7]: 21.8%
Activity [8]: 62.9%
Activity [9]: 24.5%
Activity [10]: 40.4%
Activity [11]: Active
IC50 [12]: 25.47 mg/L (≈ 81.3 µM)
IC50 [13]: 26.71 mg/L (≈ 85.2 µM)

Cc1cc(/N=C/c2ccccc2O)c(C(C)C)cc1O
Activity [1]: 90.4%
Activity [2]: 65.1%
Activity [3]: 86.1%
Activity [4]: 40.8%
Activity [5]: 79.9%
Activity [6]: 89.3%
Activity [7]: 32.6%
Activity [8]: 70.6%
Activity [9]: 33%
Activity [10]: 46.8%
Activity [11]: Active
IC50 [12]: 16.09 mg/L (≈ 59.7 µM)
IC50 [13]: 11.61 mg/L (≈ 43.1 µM)

Cc1cc(O)c(C(C)C)cc1/N=C/c1ccc(O)cc1
Activity [1]: 93%
Activity [2]: 70.2%
Activity [3]: 84.5%
Activity [4]: 50%
Activity [5]: 89.8%
Activity [6]: 92.9%
Activity [7]: 26%
Activity [8]: 77.1%
Activity [9]: 24.4%
Activity [10]: 51.8%
Activity [11]: Active
IC50 [12]: 13.32 mg/L (≈ 49.5 µM)
IC50 [13]: 9.02 mg/L (≈ 33.5 µM)

Cc1cc(O)c(C(C)C)cc1/N=C/c1ccccc1O
Activity [1]: 91%
Activity [2]: 70.6%
Activity [3]: 88.1%
Activity [4]: 47.1%
Activity [5]: 82%
Activity [6]: 88.3%
Activity [7]: 23.9%
Activity [8]: 70.7%
Activity [9]: 29.2%
Activity [10]: 49.3%
Activity [11]: Active
IC50 [12]: 14.77 mg/L (≈ 54.8 µM)
IC50 [13]: 11.79 mg/L (≈ 43.8 µM)

COc1ccc(/C=N/c2cc(C)c(O)cc2C(C)C)cc1OC
Activity [1]: 89.8%
Activity [2]: 64.2%
Activity [3]: 82.3%
Activity [4]: 43%
Activity [5]: 75.5%
Activity [6]: 87.8%
Activity [7]: 25.4%
Activity [8]: 67.5%
Activity [9]: 29.1%
Activity [10]: 44.1%
Activity [11]: Active
IC50 [12]: 20.1 mg/L (≈ 64.1 µM)
IC50 [13]: 18.12 mg/L (≈ 57.8 µM)

COc1ccc(/C=N/c2cc(C)c(O)cc2C(C)C)cc1
Activity [1]: 88.7%
Activity [2]: 67.1%
Activity [3]: 78.4%
Activity [4]: 41%
Activity [5]: 78.9%
Activity [6]: 89.5%
Activity [7]: 34.2%
Activity [8]: 69.2%
Activity [9]: 30.9%
Activity [10]: 47.5%
Activity [11]: Active
IC50 [12]: 16.24 mg/L (≈ 57.3 µM)
IC50 [13]: 13.5 mg/L (≈ 47.6 µM)

COc1ccc(/C=N/c2cc(C(C)C)c(O)cc2C)cc1
Activity [1]: 90.2%
Activity [2]: 74.1%
Activity [3]: 87.7%
Activity [4]: 44.6%
Activity [5]: 85%
Activity [6]: 88.5%
Activity [7]: 21.8%
Activity [8]: 77.5%
Activity [9]: 27.3%
Activity [10]: 43.3%
Activity [11]: Active
IC50 [12]: 15.79 mg/L (≈ 55.7 µM)
IC50 [13]: 12.54 mg/L (≈ 44.3 µM)

Cc1cc(O)c(C(C)(C)C)cc1/N=C/c1cc(Br)cc(Br)c1O
Activity [1]: 90.7%
Activity [2]: 76.4%
Activity [3]: 86.1%
Activity [4]: 45.2%
Activity [5]: 88.8%
Activity [6]: 90.1%
Activity [7]: 24.6%
Activity [8]: 72.7%
Activity [9]: 26.7%
Activity [10]: 48.2%
Activity [11]: Active
IC50 [12]: 13.46 mg/L (≈ 30.5 µM)
IC50 [13]: 11.45 mg/L (≈ 26 µM)

Cc1cc(/N=C/c2cc(Br)c(O)c(Br)c2)c(C(C)C)cc1O
Activity [1]: 91.3%
Activity [2]: 69%
Activity [3]: 85.8%
Activity [4]: 45.4%
Activity [5]: 88.2%
Activity [6]: 95.2%
Activity [7]: 31.7%
Activity [8]: 74.6%
Activity [9]: 33.3%
Activity [10]: 47.6%
Activity [11]: Active
IC50 [12]: 12.6 mg/L (≈ 29.5 µM)
IC50 [13]: 7.85 mg/L (≈ 18.4 µM)

COc1ccc(/C=N/c2cc(C(C)C)c(O)cc2C)cc1OC
Activity [1]: 88.9%
Activity [2]: 72%
Activity [3]: 85.2%
Activity [4]: 41.9%
Activity [5]: 84.1%
Activity [6]: 89.4%
Activity [7]: 20.6%
Activity [8]: 73.4%
Activity [9]: 19.7%
Activity [10]: 43.3%
Activity [11]: Active
IC50 [12]: 19.12 mg/L (≈ 61 µM)
IC50 [13]: 18.66 mg/L (≈ 59.5 µM)

COc1ccc(/C=N/c2cc(C(C)(C)C)c(O)cc2C)cc1OC
Activity [1]: 87.1%
Activity [2]: 72%
Activity [3]: 82.1%
Activity [4]: 35.3%
Activity [5]: 81.9%
Activity [6]: 90%
Activity [7]: 22.6%
Activity [8]: 62.2%
Activity [9]: 27.4%
Activity [10]: 49%
Activity [11]: Active
IC50 [12]: 22.05 mg/L (≈ 67.3 µM)
IC50 [13]: 17.03 mg/L (≈ 52 µM)

CCc1ccc(/C=N/c2cc(C)c(O)cc2C(C)C)cc1
Activity [5]: 75.2%
Activity [6]: 82.3%
Activity [8]: 61.3%
Activity [9]: 23.4%
Activity [10]: 42.1%
IC50 [13]: 25.34 mg/L (≈ 90.1 µM)

Cc1cc(/N=C/c2ccc([N+](=O)[O-])cc2)c(C(C)C)cc1O
Activity [5]: 55.8%
Activity [6]: 68.6%
Activity [8]: 43%
Activity [9]: 17.1%
Activity [10]: 32%
IC50 [13]: 51.92 mg/L (≈ 174 µM)

Cc1cc(O)c(C(C)C)cc1/N=C/c1ccc2c(c1)OCO2
Activity [5]: 82.5%
Activity [6]: 89.5%
Activity [8]: 74.5%
Activity [9]: 27.3%
Activity [10]: 48%
IC50 [13]: 11.95 mg/L (≈ 40.2 µM)

Cc1cc(O)c(C(C)(C)C)cc1/N=C/c1ccc(Br)cc1
Activity [5]: 74.2%
Activity [6]: 81.1%
Activity [8]: 59.4%
Activity [9]: 32.8%
Activity [10]: 43.9%
IC50 [13]: 20.36 mg/L (≈ 58.8 µM)

CCCc1ccc(/C=N/c2cc(C)c(O)cc2C(C)C)cc1
Activity [5]: 76.6%
Activity [6]: 84.7%
Activity [8]: 63.9%
Activity [9]: 23.9%
Activity [10]: 44.6%
IC50 [13]: 22.03 mg/L (≈ 74.6 µM)

Cc1cc(O)c(C(C)(C)C)cc1/N=C/c1ccc(C(C)(C)C)cc1
Activity [5]: 73%
Activity [6]: 86.7%
Activity [8]: 65.2%
Activity [9]: 27.5%
Activity [10]: 45.6%
IC50 [13]: 20.05 mg/L (≈ 62 µM)

Cc1cc(O)c(C(C)C)cc1/N=C/c1ccccn1
Activity [5]: 74.6%
Activity [6]: 92.8%
Activity [8]: 58.4%
Activity [9]: 25.5%
Activity [10]: 43.6%
IC50 [13]: 23.86 mg/L (≈ 93.8 µM)

Cc1cc(O)c(C(C)C)cc1/N=C/c1cccnc1
Activity [5]: 68.2%
Activity [6]: 79%
Activity [8]: 48%
Activity [9]: 16.5%
Activity [10]: 38.9%
IC50 [13]: 37.8 mg/L (≈ 149 µM)

Cc1ccc(/C=N/c2cc(C(C)(C)C)c(O)cc2C)cc1
Activity [5]: 69.6%
Activity [6]: 75.7%
Activity [8]: 57.7%
Activity [9]: 27.2%
Activity [10]: 48.4%
IC50 [13]: 24.32 mg/L (≈ 86.4 µM)

CCCc1ccc(/C=N/c2cc(C(C)(C)C)c(O)cc2C)cc1
Activity [5]: 70.8%
Activity [6]: 84%
Activity [8]: 62.9%
Activity [9]: 28.6%
Activity [10]: 45.8%
IC50 [13]: 21.12 mg/L (≈ 68.2 µM)

— ChEMBL document CHEMBL2311257, “Synthesis and antioxidant activity of thymol and carvacrol based Schiff bases” (Bioorg Med Chem Lett, 2013)
